pEC50: −log10 of the molar value.
Assays:
[1] = biological target: T1, Alpha-1A adrenergic receptor (Homo sapiens) (UniProt P35348); assay: Intrinsic activity at human alpha1A-adrenergic receptor expressed in HEK293 cells assessed as calcium flux by fluorescence assay relative to norepinephrine; assay type: functional, cell-based
T1 sequence (whole entry): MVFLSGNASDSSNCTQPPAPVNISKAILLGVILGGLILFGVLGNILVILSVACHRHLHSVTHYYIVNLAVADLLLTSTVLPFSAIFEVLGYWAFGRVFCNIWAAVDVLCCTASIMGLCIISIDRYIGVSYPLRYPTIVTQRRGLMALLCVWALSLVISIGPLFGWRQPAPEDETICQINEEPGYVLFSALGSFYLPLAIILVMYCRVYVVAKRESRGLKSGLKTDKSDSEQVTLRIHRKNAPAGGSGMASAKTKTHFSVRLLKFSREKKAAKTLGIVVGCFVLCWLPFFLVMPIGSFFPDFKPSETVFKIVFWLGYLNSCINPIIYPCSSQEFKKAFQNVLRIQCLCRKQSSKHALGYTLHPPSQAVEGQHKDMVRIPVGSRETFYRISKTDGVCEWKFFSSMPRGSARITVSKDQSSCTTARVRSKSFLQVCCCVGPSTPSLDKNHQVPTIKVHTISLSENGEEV

[2] = biological target: Beta-3 adrenergic receptor (Homo sapiens, UniProt P13945); assay: Agonist activity at human recombinant beta3-adrenergic receptor expressed in CHO cells assessed as increase of cAMP level after 30 mins; assay type: functional, cell-based
Beta-3 adrenergic receptor, sequence (P13945 whole entry): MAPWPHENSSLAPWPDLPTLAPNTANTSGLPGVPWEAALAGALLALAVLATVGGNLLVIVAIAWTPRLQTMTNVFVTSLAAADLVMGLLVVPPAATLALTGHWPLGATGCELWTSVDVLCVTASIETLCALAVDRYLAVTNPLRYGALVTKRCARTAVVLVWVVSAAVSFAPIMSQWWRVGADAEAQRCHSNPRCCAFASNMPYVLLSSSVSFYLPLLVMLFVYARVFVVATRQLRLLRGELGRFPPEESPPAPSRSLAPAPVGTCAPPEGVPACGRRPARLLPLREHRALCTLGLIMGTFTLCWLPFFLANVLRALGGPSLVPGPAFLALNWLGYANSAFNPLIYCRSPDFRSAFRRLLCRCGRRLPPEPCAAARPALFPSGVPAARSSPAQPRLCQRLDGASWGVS

Rattus norvegicus [3] = assay: Cardiotoxicity in anesthetized Sprague-Dawley rat assessed as increase in mean blood pressure at 3 mg/kg, iv measured for 30 mins relative to control; assay type: toxicity, organism-based; settings: in vivo, 0.5 h
Method in brief: (§1)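 Male Sprague-Dawley rats (200-300 g) were anesthetized with sodium pentobarbital (50 mg/kg i.p. plus 25 mg/kg s.c.). The compound was injected via the cannulated left femoral vein once BP and HR were stable, and HR and MBP were recorded for 30 min. Results are the maximum % increase or decrease from baseline, as mean ± SEM. Where given, silodosin (0.01 mg/kg iv) preceded the compound.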

Homo sapiens [4] = organism: Homo sapiens; assay: Selectivity ratio of EC50 for human alpha1A-adrenergic receptor to EC50 for human beta3-adrenergic receptor
[5] = biological target: T2, Alpha-2C adrenergic receptor (Homo sapiens, UniProt P18825); assay: Agonist activity at human alpha2C-adrenergic receptor
T2 sequence (P18825 whole entry): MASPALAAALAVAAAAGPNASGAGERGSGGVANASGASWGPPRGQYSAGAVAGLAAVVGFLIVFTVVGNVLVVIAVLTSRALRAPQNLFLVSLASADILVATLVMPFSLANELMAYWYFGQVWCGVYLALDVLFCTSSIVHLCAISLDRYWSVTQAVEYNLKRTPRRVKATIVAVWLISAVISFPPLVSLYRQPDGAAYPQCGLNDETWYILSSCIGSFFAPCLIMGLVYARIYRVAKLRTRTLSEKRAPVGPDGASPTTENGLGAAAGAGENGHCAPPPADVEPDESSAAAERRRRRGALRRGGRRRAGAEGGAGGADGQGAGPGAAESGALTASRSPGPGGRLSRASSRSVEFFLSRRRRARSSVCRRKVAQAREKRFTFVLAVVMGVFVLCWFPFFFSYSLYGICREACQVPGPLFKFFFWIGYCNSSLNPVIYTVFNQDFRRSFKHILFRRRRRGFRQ

Homo sapiens [6] = organism: Homo sapiens; assay: Selectivity ratio of EC50 for human beta2-adrenergic receptor to EC50 for human beta3-adrenergic receptor
[7] = biological target: T3, Alpha-2A adrenergic receptor (Homo sapiens, UniProt P08913); assay: Agonist activity at human alpha2A-adrenergic receptor
T3 sequence (P08913 whole entry): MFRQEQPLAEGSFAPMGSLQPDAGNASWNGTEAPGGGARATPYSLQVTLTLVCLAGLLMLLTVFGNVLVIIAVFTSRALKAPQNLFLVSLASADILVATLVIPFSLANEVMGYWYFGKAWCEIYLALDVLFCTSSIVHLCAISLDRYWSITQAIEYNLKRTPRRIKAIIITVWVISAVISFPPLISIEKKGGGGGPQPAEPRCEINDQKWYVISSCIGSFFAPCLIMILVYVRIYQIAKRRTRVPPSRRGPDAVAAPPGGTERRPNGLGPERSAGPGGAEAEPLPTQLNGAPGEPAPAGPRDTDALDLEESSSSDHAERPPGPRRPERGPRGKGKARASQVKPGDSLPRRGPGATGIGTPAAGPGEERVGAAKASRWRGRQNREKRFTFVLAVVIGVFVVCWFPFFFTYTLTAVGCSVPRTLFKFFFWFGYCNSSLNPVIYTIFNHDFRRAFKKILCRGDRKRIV

[8] = biological target: T4, Beta-1 adrenergic receptor (Homo sapiens, UniProt P08588); assay: Intrinsic activity at human beta1-adrenergic receptor expressed in CHO cells assessed as increase of cAMP level after 30 mins relative to isoproterenol; assay type: functional, cell-based
Method in brief: (§2)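 Stably transfected CHO cells expressing human β1, β2 or β3 or marmoset β3 receptor were grown in Ham's F-12 with 10% FBS and geneticin, seeded at 2×10⁴ cells/well and grown about 20 h. Cells spent 15 min serum-free, then 30 min with compound in medium containing HEPES and isobutylmethylxanthine. Lysate cAMP was measured by kit. […] EC50 is the half-maximal concentration for each compound.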
Target sequence in this assay (P08588 whole entry, looked up): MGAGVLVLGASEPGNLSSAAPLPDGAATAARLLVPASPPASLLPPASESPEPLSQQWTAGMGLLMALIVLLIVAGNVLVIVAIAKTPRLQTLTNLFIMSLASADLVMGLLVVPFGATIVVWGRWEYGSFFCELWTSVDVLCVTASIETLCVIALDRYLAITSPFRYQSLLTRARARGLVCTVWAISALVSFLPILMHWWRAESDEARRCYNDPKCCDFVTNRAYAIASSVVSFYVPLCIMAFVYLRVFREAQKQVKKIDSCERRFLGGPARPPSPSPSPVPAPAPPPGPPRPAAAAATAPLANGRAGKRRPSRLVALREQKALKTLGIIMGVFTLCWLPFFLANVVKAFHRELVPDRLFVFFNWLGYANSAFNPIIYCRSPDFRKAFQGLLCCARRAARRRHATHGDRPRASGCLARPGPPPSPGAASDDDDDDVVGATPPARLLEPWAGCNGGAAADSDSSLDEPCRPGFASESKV

Rattus norvegicus [9] = assay: Cardiotoxicity in anesthetized Sprague-Dawley rat assessed as increase in heart rate at 3 mg/kg, iv measured for 30 mins relative to control; assay type: toxicity, organism-based; settings: in vivo, 0.5 h; method in brief: as §1
[10] = biological target: T4, Beta-1 adrenergic receptor; assay: Agonist activity at human beta1-adrenergic receptor expressed in CHO cells assessed as increase of cAMP level after 30 mins; assay type: functional, cell-based; method in brief: as §2
Target sequence in this assay (P08588 whole entry): as the sequence (P08588 whole entry, looked up) above

## Cc1n[nH]c2cc(OCCNC[C@H](O)c3cccc(NS(C)(=O)=O)c3)ccc12
[1]
  Intrinsic activity: 71%
[2]
  pEC50: 7.68
Rattus norvegicus [3]
  Activity: 24.2%
Homo sapiens [4]
  Ratio EC50: 10
[5]
  pEC50: < 5.00
Homo sapiens [6]
  Ratio EC50: > 476
[7]
  pEC50: < 5.00
[8]
  Intrinsic activity: 6%
Rattus norvegicus [9]
  Activity: 7.9%
[10]
  pEC50: < 5.00

Reference: ChEMBL document CHEMBL3600378 (J Med Chem, 2015)
